Tested on: Fibroblast
Test: Multiplex assay against human fibroblast
Type: toxicity, cell-based
Procedure, shortened: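 Per cents of healthy-nucleus cells form the tubulin, mitochondrial-mass and membrane-permeability phenotype values. Live cells were stained at seeding with Hoechst33342, BioTracker Green Microtubule Cytoskeleton Dye, MitoTracker Red and Annexin V Alexa Fluor 680. After compound addition they were imaged on a CQ1 microscope at 37°C and 5% CO2, and CellPathfinder machine-learning gating split them into Hoechst high-intensity objects or normal cells, normal cells into healthy, pyknosed or fragmented nuclei, and pyknosed cells into mitotic or apoptotic.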

[1] = 12 h, 1 µM, compound concentration 1 uM, replicate 1
[2] = 12 h, 1 µM, compound concentration 1 uM, replicate 2
[3] = 12 h, 10 µM, compound concentration 10 uM, replicate 1
[4] = 12 h, 10 µM, compound concentration 10 uM, replicate 2
[5] = 24 h, 1 µM, compound concentration 1 uM, replicate 1
[6] = 24 h, 1 µM, compound concentration 1 uM, replicate 2
[7] = 24 h, 10 µM, compound concentration 10 uM, replicate 1
[8] = 24 h, 10 µM, compound concentration 10 uM, replicate 2
[9] = 48 h, 1 µM, compound concentration 1 uM, replicate 1
[10] = 48 h, 1 µM, compound concentration 1 uM, replicate 2
[11] = 48 h, 10 µM, compound concentration 10 uM, replicate 1
[12] = 48 h, 10 µM, compound concentration 10 uM, replicate 2

For `CN1CCN2c3ccccc3Cc3ccccc3C2C1.Cl` (stereo unspecified) [MIANSERIN HYDROCHLORIDE], the “Population Apoptotic (%)” value [1] was 55%, the “Population Fragmented Nuclei (%)” value [1] was 28% and the “Population Healthy Nuclei (%)” value [1] was 56%. The “Population Hoechst High Intensity Objects (%)” value [1] was 2%, the “Population Membrane Permeable-Phenotype (%)” value [1] was 1% and the “Population Mitochondria Different-Phenotype (%)” value [1] was 0%. For the same compound, the “Population Mitotic Cells (%)” value [1] was 45%, the “Population Normal (%)” value [1] was 97% and the “Population Pyknosed Nuclei (%)” value [1] was 14%. The “Population Tubulin-Different-Phenotype (%)” value [1] was 31%, the “Total Cell Count” value [1] was 138 and the “Population Apoptotic (%)” value [2] was 38%. The “Population Fragmented Nuclei (%)” value [2] was 27%, the “Population Healthy Nuclei (%)” value [2] was 50% and the “Population Hoechst High Intensity Objects (%)” value [2] was 4%. The “Population Membrane Permeable-Phenotype (%)” value [2] was 12%, the “Population Mitochondria Different-Phenotype (%)” value [2] was 5% and the “Population Mitotic Cells (%)” value [2] was 61%. The “Population Normal (%)” value [2] was 95%, the “Population Pyknosed Nuclei (%)” value [2] was 22% and the “Population Tubulin-Different-Phenotype (%)” value [2] was 56%. For the same compound, the “Total Cell Count” value [2] was 119, the “Population Apoptotic (%)” value [3] was 55% and the “Population Fragmented Nuclei (%)” value [3] was 15%. For the same compound, the “Population Healthy Nuclei (%)” value [3] was 68%, the “Population Hoechst High Intensity Objects (%)” value [3] was 5% and the “Population Membrane Permeable-Phenotype (%)” value [3] was 1%. The “Population Mitochondria Different-Phenotype (%)” value [3] was 3%, the “Population Mitotic Cells (%)” value [3] was 44% and the “Population Normal (%)” value [3] was 94%. The “Population Pyknosed Nuclei (%)” value [3] was 15%, the “Population Tubulin-Different-Phenotype (%)” value [3] was 14% and the “Total Cell Count” value [3] was 126. For the same compound, the “Population Apoptotic (%)” value [4] was 33%, the “Population Fragmented Nuclei (%)” value [4] was 24% and the “Population Healthy Nuclei (%)” value [4] was 48%. The “Population Hoechst High Intensity Objects (%)” value [4] was 6%, the “Population Membrane Permeable-Phenotype (%)” value [4] was 3% and the “Population Mitochondria Different-Phenotype (%)” value [4] was 7%. The “Population Mitotic Cells (%)” value [4] was 66%, the “Population Normal (%)” value [4] was 93% and the “Population Pyknosed Nuclei (%)” value [4] was 27%. The “Population Tubulin-Different-Phenotype (%)” value [4] was 40%, the “Total Cell Count” value [4] was 116 and the “Population Apoptotic (%)” value [5] was 52%. For the same compound, the “Population Fragmented Nuclei (%)” value [5] was 32%, the “Population Healthy Nuclei (%)” value [5] was 55% and the “Population Hoechst High Intensity Objects (%)” value [5] was 2%. For the same compound, the “Population Membrane Permeable-Phenotype (%)” value [5] was 0%, the “Population Mitochondria Different-Phenotype (%)” value [5] was 2% and the “Population Mitotic Cells (%)” value [5] was 47%. For the same compound, the “Population Normal (%)” value [5] was 97%, the “Population Pyknosed Nuclei (%)” value [5] was 12% and the “Population Tubulin-Different-Phenotype (%)” value [5] was 29%. For the same compound, the “Total Cell Count” value [5] was 143, the “Population Apoptotic (%)” value [6] was 36% and the “Population Fragmented Nuclei (%)” value [6] was 30%. The “Population Healthy Nuclei (%)” value [6] was 50%, the “Population Hoechst High Intensity Objects (%)” value [6] was 3% and the “Population Membrane Permeable-Phenotype (%)” value [6] was 6%. The “Population Mitochondria Different-Phenotype (%)” value [6] was 1%, the “Population Mitotic Cells (%)” value [6] was 63% and the “Population Normal (%)” value [6] was 96%. For the same compound, the “Population Pyknosed Nuclei (%)” value [6] was 19%, the “Population Tubulin-Different-Phenotype (%)” value [6] was 53% and the “Total Cell Count” value [6] was 119. For the same compound, the “Population Apoptotic (%)” value [7] was 61%, the “Population Fragmented Nuclei (%)” value [7] was 14% and the “Population Healthy Nuclei (%)” value [7] was 73%. The “Population Hoechst High Intensity Objects (%)” value [7] was 5%, the “Population Membrane Permeable-Phenotype (%)” value [7] was 0% and the “Population Mitochondria Different-Phenotype (%)” value [7] was 1%. The “Population Mitotic Cells (%)” value [7] was 38%, the “Population Normal (%)” value [7] was 95% and the “Population Pyknosed Nuclei (%)” value [7] was 11%. For the same compound, the “Population Tubulin-Different-Phenotype (%)” value [7] was 11%, the “Total Cell Count” value [7] was 120 and the “Population Apoptotic (%)” value [8] was 48%. The “Population Fragmented Nuclei (%)” value [8] was 31%, the “Population Healthy Nuclei (%)” value [8] was 47% and the “Population Hoechst High Intensity Objects (%)” value [8] was 4%. For the same compound, the “Population Membrane Permeable-Phenotype (%)” value [8] was 10%, the “Population Mitochondria Different-Phenotype (%)” value [8] was 5% and the “Population Mitotic Cells (%)” value [8] was 52%. For the same compound, the “Population Pyknosed Nuclei (%)” value [8] was 20%, the “Population Tubulin-Different-Phenotype (%)” value [8] was 53% and the “Total Cell Count” value [8] was 127. For the same compound, the “Population Apoptotic (%)” value [9] was 78%, the “Population Fragmented Nuclei (%)” value [9] was 35% and the “Population Healthy Nuclei (%)” value [9] was 55%. The “Population Hoechst High Intensity Objects (%)” value [9] was 2%, the “Population Membrane Permeable-Phenotype (%)” value [9] was 0% and the “Population Mitochondria Different-Phenotype (%)” value [9] was 2%. For the same compound, the “Population Mitotic Cells (%)” value [9] was 21%, the “Population Normal (%)” value [9] was 97% and the “Population Pyknosed Nuclei (%)” value [9] was 9%. For the same compound, the “Population Tubulin-Different-Phenotype (%)” value [9] was 35%, the “Total Cell Count” value [9] was 151 and the “Population Apoptotic (%)” value [10] was 46%. The “Population Fragmented Nuclei (%)” value [10] was 36%, the “Population Healthy Nuclei (%)” value [10] was 51% and the “Population Hoechst High Intensity Objects (%)” value [10] was 3%. For the same compound, the “Population Membrane Permeable-Phenotype (%)” value [10] was 3%, the “Population Mitochondria Different-Phenotype (%)” value [10] was 10% and the “Population Mitotic Cells (%)” value [10] was 53%. For the same compound, the “Population Normal (%)” value [10] was 96%, the “Population Pyknosed Nuclei (%)” value [10] was 11% and the “Population Tubulin-Different-Phenotype (%)” value [10] was 50%. For the same compound, the “Total Cell Count” value [10] was 116, the “Population Apoptotic (%)” value [11] was 57% and the “Population Fragmented Nuclei (%)” value [11] was 15%. The “Population Healthy Nuclei (%)” value [11] was 71%, the “Population Hoechst High Intensity Objects (%)” value [11] was 5% and the “Population Membrane Permeable-Phenotype (%)” value [11] was 0%. The “Population Mitochondria Different-Phenotype (%)” value [11] was 2%, the “Population Mitotic Cells (%)” value [11] was 42% and the “Population Normal (%)” value [11] was 94%. The “Population Pyknosed Nuclei (%)” value [11] was 12%, the “Population Tubulin-Different-Phenotype (%)” value [11] was 16% and the “Total Cell Count” value [11] was 115. For the same compound, the “Population Apoptotic (%)” value [12] was 38%, the “Population Fragmented Nuclei (%)” value [12] was 29% and the “Population Healthy Nuclei (%)” value [12] was 55%. The “Population Hoechst High Intensity Objects (%)” value [12] was 3%, the “Population Membrane Permeable-Phenotype (%)” value [12] was 10% and the “Population Mitochondria Different-Phenotype (%)” value [12] was 1%. For the same compound, the “Population Mitotic Cells (%)” value [12] was 61%, the “Population Normal (%)” value [12] was 96% and the “Population Pyknosed Nuclei (%)” value [12] was 14%. The “Population Tubulin-Different-Phenotype (%)” value [12] was 37% and the “Total Cell Count” value [12] was 125.

Reference: ChEMBL document CHEMBL5058577, “EUbOPEN Chemogenomics Library 2 (Multiplex)” (2022)
